The term pIC50 denotes −log10 of the IC50, conventionally taken in molar units. A higher pIC50 goes with a small IC50.

These results are taken from ChEMBL document CHEMBL1124778, “Synthesis and biological evaluation of prodrugs of zidovudine” (J Med Chem, 1990).

pIC50: −log10 of the molar value. Where only a bound is given, the exact number is not on record here.

Data set [1] in a line: In vitro time required for 50% hydrolysis at 37 degree Celsius upon incubation in rat hepatic microsomes. The data set is classed as functional. The following applies: Liver. An outline of the steps: (§1)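 Ester (10 mg/mL DMSO stock, diluted 1:100) incubated at 37 °C in human plasma or in rat hepatic microsomes (15.5 mg protein/mL solution). Samples taken over 0–4 h and quenched in ice-cold methanol. Remaining ester quantified by reverse-phase HPLC. t1/2 = time to 50% hydrolysis.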

Another data set relates to H9. Nature of the data set: Evaluated in vitro for the concentration required to produce 50% inhibition of proliferation of H9 lymphocytes. The data set is classed as functional, cell-based. The following applies: Homo sapiens. An outline of the steps:
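H9 lymphoblastoid cells grown in RPMI 1640 with 15% FBS, penicillin/streptomycin and 2 mM L-glutamine at 37 °C under 5% CO2. Viability read by trypan blue dye exclusion. IC50 taken as the concentration giving 50% inhibition of proliferation.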

Data set [2] in a line: Evaluated for Partition coefficient in n-octanol and phosphate buffer pH 7.4. The data set is classed as physicochemical. The following applies: octanol/water. An outline of the steps:
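Ester solutions in n-octanol equilibrated with phosphate buffer (0.2 M, pH 7.4) at room temperature. Partition coefficient derived from the distribution between the two phases.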

A short description of data set [3]: In vitro time required for 50% hydrolysis at 37 degree Celsius upon incubation in human plasma. It counts as functional, cell-free. An outline of the steps:
as §1

Data set [4] deals with Human immunodeficiency virus 1. Nature of the data set: Evaluated in vitro for the concentration required to produce 50% inhibition of replication of HIV-1. The data set is classed as functional, organism-based.

As to `Cc1cn(C2CC(N=[N+]=[N-])C(COC(=O)CCC(N)C(=O)O)O2)c(=O)[nH]c1=O` (stereo not drawn), the T1/2 was determined as 30 min in data set [1] and 70 min in data set [3]. The negative logarithm of the IC50 (pIC50) with H9 is 3.49. The molecule further displayed a PC in data set [2] of 0.12.

For the molecule `Cc1cn([C@H]2C[C@H](N=[N+]=[N-])[C@@H](COC(=O)C(N)CCCCN)O2)c(=O)[nH]c1=O.O=C(O)C(F)(F)F` (stereo partly drawn), the figures for the T1/2 in data set [1] and in data set [3] were 14 min and 30 min, respectively. The same molecule showed a pIC50 in the data set with H9 of 3.52. The PC in data set [2] came out at 0.01.

As for `Cc1cn([C@H]2C[C@H](N=[N+]=[N-])[C@@H](COC(=O)C(N)Cc3ccccc3)O2)c(=O)[nH]c1=O.O=C(O)C(F)(F)F` (stereo partly drawn), the T1/2 in data set [1] amounted to 30 min; in data set [3], 20 min. Besides, the negative logarithm of the IC50 (pIC50) was 3.46 with H9 and 6.96 in data set [4]. The PC in data set [2] is given as 3.3.

Turning to `Cc1cn([C@H]2C[C@H](N=[N+]=[N-])[C@@H](COC(=O)CN3CCOCC3)O2)c(=O)[nH]c1=O`, the T1/2 turned out to be 28 min in data set [1] and 12 min in data set [3]. The molecule also showed a pIC50 in the data set with H9 of 3.49. In data set [2], this molecule had a PC of 2.2.

`CCC(C)C(N)C(=O)OC[C@H]1O[C@@H](n2cc(C)c(=O)[nH]c2=O)C[C@@H]1N=[N+]=[N-].O=C(O)C(F)(F)F` (stereo partly drawn): the T1/2 in data set [1] is 19 min; in data set [3], over 240 min. Also, the negative-log IC50 (pIC50) is 3.60 in the data set with H9 and 7.00 in data set [4]. This molecule also yielded a PC in data set [2] of 10.3.

On to `Cc1cn([C@H]2C[C@H](N=[N+]=[N-])[C@@H](COC(=O)c3cccnc3)O2)c(=O)[nH]c1=O`, for which the T1/2 in data set [1] is 30 min; in data set [3] it was 10 min. Moreover, the PC in data set [2] is 1.6.

`CC1=C(/C=C/C(C)=C/C=C/C(C)=C/C(=O)OC[C@H]2O[C@@H](n3cc(C)c(=O)[nH]c3=O)C[C@@H]2N=[N+]=[N-])C(C)(C)CCC1`: the figures for the T1/2 in data set [1] and in data set [3] were 60 min and 120 min, respectively. The pIC50 is 4.60 in the data set on H9 and 6.70 in data set [4]. For the same molecule, the PC in data set [2] came out at 17.9.

With `Cc1cn([C@H]2C[C@H](N=[N+]=[N-])[C@@H](COC(=O)C3=CN(C)C=CC3)O2)c(=O)[nH]c1=O`, the results for the T1/2 in data set [1] and in data set [3] were 110 min and over 240 min, respectively. The pIC50 is 3.47 in the data set with H9 and 7.30 in data set [4]. Also, in data set [2], the PC is 7.2.

For the molecule `Cc1cn([C@H]2C[C@H](N=[N+]=[N-])[C@@H](COC(=O)C(N)Cc3ccc(O)cc3)O2)c(=O)[nH]c1=O.O=C(O)C(F)(F)F` (stereo partly drawn), the T1/2 is 5 min in data set [1] and 60 min in data set [3]. Besides, the results for the pIC50 (in the data set on H9; in data set [4]) were 3.52 and 6.96, respectively. Further, the PC in data set [2] was found to be 0.94.

As to `Cc1cn([C@H]2C[C@H](N=[N+]=[N-])[C@@H](CO)O2)c(=O)[nH]c1=O` [ZIDOVUDINE], the pIC50 with H9 was 3.82; in data set [4], 6.92. The molecule also yielded a PC in data set [2] of 1.2.
